Experimental data from ChEMBL document CHEMBL1641521, “Design, synthesis and antimycobacterial activities of 1-methyl-2-alkenyl-4(1H)-quinolones” (Bioorg Med Chem, 2011).
Converted amounts (≈) assume the structure as drawn.

Tests used:
[1] = test system: Mycolicibacterium smegmatis; test: Antimycobacterial activity against Mycobacterium smegmatis ATCC 19420 after 72 hrs by broth microtiter dilution method; format: functional; conditions: ATCC 19420, 72 h
In short: (§1)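 Twofold serial dilution in cation-adjusted Mueller–Hinton broth, final 128–0.25 mg/L, compounds first dissolved in DMSO. Strains grown on Columbia blood agar with 7% defibrinated horse blood; inoculum 5 x 10^5 cfu/mL from 0.5 McFarland suspension in 0.9% NaCl. Three runs in duplicate.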

[2] = Cytotoxicity against human MRC5 cells assessed as metabolic active cells at 100 uM after 72 hrs by XTT assay relative to control; format: ADME, cell-based; conditions: read-out: Activity
In short: (§2)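 MRC-5 human diploid embryonic lung cells seeded at 5 × 10^4 cells/well, grown 24 h, then exposed 72 h at 37 °C, 5% CO2 to compound. Ethanol stocks were diluted with buffer or water; 0.1% ethanol served as solvent control. XTT added, 4 h further, absorbance 490 nm minus 655 nm reference. Viability given as % of solvent control; triplicate on two plates, n = 6, mean ± SEM.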

[3] = Cytotoxicity against human MRC5 cells assessed as metabolic active cells at 30 uM after 72 hrs by XTT assay relative to control; format: ADME, cell-based; conditions: read-out: Activity; in short: as §2
[4] = test system: Mycolicibacterium fortuitum; test: Antimycobacterial activity against Mycobacterium fortuitum ATCC 6841 after 72 hrs by broth microtiter dilution method; format: functional; conditions: ATCC 6841, 72 h; in short: as §1
Mycolicibacterium phlei = test: Antimycobacterial activity against Mycobacterium phlei ATCC 19249 after 72 hrs by broth microtiter dilution method; format: functional; conditions: ATCC 19249, 72 h; in short: as §1
[5] = Selectivity index, ratio of IC50 for human MRC5 cells to MIC for Mycobacterium smegmatis ATCC 19420; format: functional

Structure (SMILES) | MIC [1] | viability at 72 h, 100 µM [2] | viability at 72 h, 30 µM [3] | MIC [4] | MIC (Mycolicibacterium phlei) | Selectivity Index [5]
CCCC/C=C\CCCCc1cc(=O)c2ccccc2n1C | 26.9 µM (≈ 8 µg/mL) | 83.5% | 96.8% | 8 mg/L (≈ 26.9 µM) | 8 mg/L (≈ 26.9 µM) | 
CCCCCCCCCC/C=C\CCc1cc(=O)c2ccccc2n1C | 2.8 µM (≈ 0.99 µg/mL) | 4.9% | 55.1% | 1 mg/L (≈ 2.83 µM) | 1 mg/L (≈ 2.83 µM) | 
CCCCCC/C=C/c1cc(=O)c2ccccc2n1C | 14.9 µM (≈ 4.01 µg/mL) | 76.5% | 96.8% |  |  | 
CCCCCCCCCCCCCc1cc(=O)c2ccccc2n1C | 188 µM (≈ 64.1 µg/mL) | 69.6% | 102% |  |  | 
NNC(=O)c1ccncc1 [ISONIAZID] |  |  |  | 1 mg/L (≈ 7.29 µM) | 4 mg/L (≈ 29.2 µM) | 
CCCCCC/C=C\CCc1cc(=O)c2ccccc2n1C | 53.9 µM (≈ 16 µg/mL) | 47.9% | 73.8% |  |  | 
CCCCCCCC/C=C\CCCCCCCc1cc(=O)c2ccccc2n1C | 20.3 µM (≈ 8.03 µg/mL) | 0.4% | 53.4% |  |  | 
CCCCCCCCCCC/C=C/C=C/c1cc(=O)c2ccccc2n1C | 10.9 µM (≈ 3.98 µg/mL) | 18.5% | 50.7% | 2 mg/L (≈ 5.47 µM) | 4 mg/L (≈ 10.9 µM) | 
CCCCCCCCC/C=C\CCc1cc(=O)c2ccccc2n1C | 5.9 µM (≈ 2 µg/mL) | 82.1% | 89.7% |  |  | > 20
CCCCCCCCC/C=C\CCCCCCCCc1cc(=O)c2ccccc2n1C | 151 µM (≈ 64.1 µg/mL) | 19.9% | 95.9% |  |  | 
CCCCCCCC/C=C\CCCCCCCCc1cc(=O)c2ccccc2n1C | 39.1 µM (≈ 16 µg/mL) | 25.5% | 84.4% |  |  | 
CC[C@@H](CO)NCCN[C@@H](CC)CO [ETHAMBUTOL] |  |  |  | 8 mg/L (≈ 39.2 µM) | 4 mg/L (≈ 19.6 µM) | 
CCCCCCCCCCCCCCCCCc1cc(=O)c2ccccc2n1C | > 322 µM | 95.2% | 100% |  |  | 
CCCCCCCCCCCCCCCc1cc(=O)c2ccccc2n1C | 347 µM (≈ 128 µg/mL) | 57.9% | 79.8% |  |  | 
CCCCC/C=C\CCCCc1cc(=O)c2ccccc2n1C | 12.9 µM (≈ 4.02 µg/mL) | 88.5% | 94.9% |  |  | 
CCCCCCCCCC/C=C/C=C/c1cc(=O)c2ccccc2n1C | 182 µM (≈ 64.1 µg/mL) | 32.5% | 73.8% |  |  | 
CCCCC/C=C/c1cc(=O)c2ccccc2n1C | 62.7 µM (≈ 16 µg/mL) | 77.2% | 86.2% |  |  | 
CC/C=C\CCCCCCCCCc1cc(=O)c2ccccc2n1C | 5.9 µM (≈ 2 µg/mL) | 95.4% | 95.3% |  |  | > 20
CCCCCC/C=C\CCCCc1cc(=O)c2ccccc2n1C | 3.1 µM (≈ 1.01 µg/mL) | 81.2% | 94.7% |  |  | > 20
CCCCC/C=C\CCCCCCc1cc(=O)c2ccccc2n1C [EVOCARPINE] | 5.9 µM (≈ 2 µg/mL) | 87.6% | 94% | 2 mg/L (≈ 5.89 µM) | 2 mg/L (≈ 5.89 µM) | 
CCCCCCCC/C=C\CCCc1cc(=O)c2ccccc2n1C | 5.9 µM (≈ 2 µg/mL) | 32% | 76.3% |  |  | 
CCCCCCCCC/C=C\CCCCc1cc(=O)c2ccccc2n1C | 2.7 µM (≈ 0.992 µg/mL) | 0.8% | 46.6% |  |  | 
CCCCCCCCCC/C=C\CCCCCCCCc1cc(=O)c2ccccc2n1C | 293 µM (≈ 128 µg/mL) | 91.5% | 98.9% |  |  | 
CCCCC/C=C\C/C=C\CCCCCCCc1cc(=O)c2ccccc2n1C | 5.1 µM (≈ 2.01 µg/mL) | 0.4% | 44.2% | 4 mg/L (≈ 10.2 µM) | 8 mg/L (≈ 20.3 µM) | 
CCCCCCCC/C=C\CCc1cc(=O)c2ccccc2n1C | 6.2 µM (≈ 2.02 µg/mL) | 85.6% | 88.3% |  |  | > 20
